From ChEMBL document CHEMBL1148461, “Discovery of the first non-peptide full agonists for the human bradykinin B(2) receptor incorporating 4-(2-picolyloxy)quinoline and 1-(2-picolyl)benzimidazole frameworks” (J Med Chem, 2004)

Experiments:
[1] = system: WI-38; assay: Relative agonistic activity (1 uM) induced PGE-2 production in human fibroblast WI-38 cells compared to bradykinin (100 nM); assay type: functional
Procedure, shortened: (§1)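 WI-38 human fibroblasts seeded 1 × 10^5 cells/well in E-MEM with 1% FBS, cultured 24 h. Medium replaced with Hanks-BSA buffer, then test compound for 30 min at 37 °C. Supernatant PGE2 measured by EIA, with control (no compound) subtracted. Result expressed relative to 100 nM BK.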

[2] = system: WI-38; assay: Relative agonistic activity (10 uM) induced PGE-2 production in human fibroblast WI-38 cells compared to bradykinin (100 nM); assay type: functional; procedure, shortened: as §1
[3] = target: T1, B2 bradykinin receptor (Cavia porcellus, UniProt O70526); assay: Concentration required to inhibit specific binding of [3H]-BK(0.06 nM) to the bradykinin receptor B2
T1 sequence (O70526 whole entry): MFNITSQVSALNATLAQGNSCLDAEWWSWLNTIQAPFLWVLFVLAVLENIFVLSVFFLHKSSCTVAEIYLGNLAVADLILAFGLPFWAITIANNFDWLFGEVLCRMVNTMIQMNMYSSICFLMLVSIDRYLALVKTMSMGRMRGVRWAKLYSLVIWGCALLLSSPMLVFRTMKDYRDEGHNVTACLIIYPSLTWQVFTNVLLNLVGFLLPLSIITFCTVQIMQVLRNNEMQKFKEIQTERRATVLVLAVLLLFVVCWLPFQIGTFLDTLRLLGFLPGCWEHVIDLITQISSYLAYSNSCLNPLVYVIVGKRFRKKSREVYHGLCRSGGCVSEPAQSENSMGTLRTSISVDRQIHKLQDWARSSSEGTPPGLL
Procedure, shortened: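 Guinea pig (male Hartley) ileum membranes in pH 6.8 TES buffer with phenanthroline, bacitracin, DTT, captopril and 0.1% BSA; 0.2 mg protein/mL incubated with 0.06 nM [3H]BK and varying test concentrations, 60 min at room temperature; filtration on glass fiber filters, scintillation counting. Nonspecific binding with 1 μM unlabeled BK. IC50 averaged over at least three determinations.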

[4] = target: T2, B2 bradykinin receptor (Homo sapiens, UniProt P30411); assay: Inhibition of [3H]BK (1.0 nM) binding to the human bradykinin receptor B2, expressed in CHO cells; assay type: cell-based
T2 sequence (P30411 whole entry): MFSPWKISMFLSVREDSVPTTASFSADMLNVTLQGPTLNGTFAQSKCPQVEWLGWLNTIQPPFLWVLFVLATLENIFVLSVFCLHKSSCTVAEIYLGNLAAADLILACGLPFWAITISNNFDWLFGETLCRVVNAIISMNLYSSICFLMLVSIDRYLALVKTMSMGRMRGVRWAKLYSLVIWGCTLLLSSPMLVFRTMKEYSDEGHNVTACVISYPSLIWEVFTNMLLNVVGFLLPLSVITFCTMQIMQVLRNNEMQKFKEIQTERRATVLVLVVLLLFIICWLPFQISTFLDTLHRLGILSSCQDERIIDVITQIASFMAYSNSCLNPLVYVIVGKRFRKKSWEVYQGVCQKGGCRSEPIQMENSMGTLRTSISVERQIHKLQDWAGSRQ
Procedure, shortened: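 Whole CHO (dhfr-) cells stably expressing human B2, seeded 3.0 × 10^4 cells/well and cultured 1 day. Incubated with 1.0 nM [3H]BK plus test compound for 2 h at 4 °C in pH 7.2 HEPES/N-methyl-D-glucamine buffer with bacitracin, enalaprilat and 0.1% BSA. Cells lysed in SDS/NaOH for scintillation counting. Nonspecific binding with 1 μM BK; three experiments.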

[5] = target: T3, B2 bradykinin receptor (Homo sapiens) (UniProt P30411); assay: Relative agonistic activity (10 uM) induced inositol phosphate formation in CHO cells expressing the human B2 receptor compared to bradykinin (10 nM); assay type: functional, cell-based
T3 sequence (whole entry): T2 sequence (P30411 whole entry)
Procedure, shortened: (§2)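 Human B2-expressing CHO cells labeled with [3H]inositol (1 μCi/mL) for 24 h, preincubated with 10 mM LiCl, then exposed to compound for 30 min at 37 °C. Stopped with 5% TCA; IP1–IP3 separated by anion-exchange chromatography and counted. Basal radioactivity subtracted; response expressed relative to 10 nM BK.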

[6] = target: T3, B2 bradykinin receptor (Homo sapiens); assay: (§3) Relative induced inositol phosphate formation in CHO cells expressing the human B2 receptor compared to bradykinin (10 nM); assay type: functional, cell-based; procedure, shortened: as §2
[7] = target: T3, B2 bradykinin receptor (Homo sapiens); assay: as §3; assay type: functional, cell-based; procedure, shortened: as §2; remark: listed apart in the source
[8] = target: T1, B2 bradykinin receptor; assay: Concentration required to inhibit specific binding of [3H]-BK(0.06 nM) to the B2 receptor in guinea pig ileum membrane;; assay type: tissue-based
Procedure, shortened: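 Male Hartley guinea pig ileum membranes (homogenised, 1000g debris spin, 10000g pellet) at 0.2 mg protein/mL in pH 6.8 TES buffer with 1,10-phenanthroline, bacitracin, DTT, captopril, 0.1% BSA; incubated with 0.06 nM [3H]BK and varying compound concentrations, 60 min room temperature; GF/B filtration, scintillation counting. Nonspecific binding with 1 μM unlabeled BK; three experiments; IC50 averaged from ≥3 determinations.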

Structure (SMILES) | Relative agonistic activity [1] | Relative agonistic activity [2] | IC50 [3] | IC50 [4] | Relative agonistic activity [5] | Relative agonistic activity [6] | Relative agonistic activity [7] | IC50 [8]
COc1nc2c(OCc3c(Cl)ccc(N(C)C(=O)CNC(=O)/C=C/c4ccc(NC(C)=O)nc4)c3Cl)cccc2n1C | 4.2% | 24.2% | – | – | – | – | – | –
CNC(=O)c1ccc(/C=C/C(=O)NCC(=O)N(C)c2ccc(Cl)c(COc3cccc4c(OC5CCCC5)cc(C)nc34)c2Cl)cc1 | – | – | 25 nM | 61 nM | – | – | – | –
CNC(=O)c1ccc(/C=C/C(=O)NCC(=O)N(C)c2ccc(Cl)c(COc3cccc4c(OCc5ccccn5)cc(C)nc34)c2Cl)cc1 | 81.2% | 140% | 2.3 nM | 0.41 nM | 56.9% | 59.5% | 51.3% | –
CCOc1cc(C)nc2c(OCc3c(Cl)ccc(N(C)C(=O)CNC(=O)/C=C/c4ccc(C(=O)NC)cc4)c3Cl)cccc12 | – | – | 0.19 nM | 34 nM | – | – | – | –
COc1nc2c(OCc3c(Cl)ccc(N(C)C(=O)CNC(=O)/C=C/c4ccc(NC(C)=O)nc4)c3Cl)cccc2n1Cc1ccccc1 | 84.5% | 73.9% | 26 nM | 2.5 nM | – | – | – | –
Cc1cc(OCc2ccccn2)c2cccc(OCc3c(Cl)ccc(N(C)C(=O)CNC(=O)/C=C/c4ccc(C(=O)Nc5ccncc5)cc4)c3Cl)c2n1 | – | – | – | 0.4 nM | – | 47.4% | 36.7% | –
Cc1cc(OCc2ccccn2)c2cccc(OCc3c(Cl)ccc(N(C)C(=O)CNC(=O)/C=C/c4ccc(NC(=O)Cc5ccncc5)nc4)c3Cl)c2n1 | – | – | – | 2.4 nM | – | 40.3% | 39.8% | –
CNC(=O)c1ccc(/C=C/C(=O)NCC(=O)N(C)c2ccc(Cl)c(COc3cccc4c(OC)cc(C)nc34)c2Cl)cc1 | – | – | 0.23 nM | 8.1 nM | – | – | – | –
CC(=O)Nc1ccc(/C=C/C(=O)NCC(=O)N(C)c2ccc(Cl)c(COc3cccc4c(OCc5ccccn5)cc(C)nc34)c2Cl)cn1 | – | – | 1.2 nM | 1.2 nM | – | 57% | 43.4% | –
Cc1cc(OCc2ccccn2)c2cccc(OCc3c(Cl)ccc(N(C)C(=O)CNC(=O)/C=C/c4ccc(C(=O)N(C)C)cc4)c3Cl)c2n1 | – | – | – | 1.4 nM | – | 34.3% | 22.3% | –
CNC(=O)c1ccc(/C=C/C(=O)NCC(=O)N(C)c2ccc(Cl)c(COc3cccc4c(OCc5ccccn5)cc(C)nc34)c2Cl)cc1OC | – | – | – | 0.69 nM | – | 73.9% | 54.9% | –
CNC(=O)c1ccc(/C=C/C(=O)NCC(=O)N(C)c2ccc(Cl)c(COc3cccc4c(OCC(=O)N(C)C)cc(C)nc34)c2Cl)cc1 | – | – | 30 nM | 3.7 nM | 24.4% | 30.8% | – | –
CNC(=O)c1ccc(/C=C/C(=O)NCC(=O)N(C)c2ccc(Cl)c(COc3cccc4c(OCC(=O)O)cc(C)nc34)c2Cl)cc1 | – | – | 50 nM | > 1000 nM | – | – | – | –
CNC(=O)c1ccc(/C=C/C(=O)NCC(=O)N(C)c2ccc(Cl)c(COc3cccc4c(OC(C)C)cc(C)nc34)c2Cl)cc1 | – | – | 1.2 nM | 13 nM | – | – | – | –
COc1nc2c(OCc3c(Cl)ccc(N(C)C(=O)CNC(=O)/C=C/c4ccc(NC(C)=O)nc4)c3Cl)cccc2n1Cc1ccccn1 | 114% | 89.5% | – | 0.68 nM | – | – | – | –
CCCOc1cc(C)nc2c(OCc3c(Cl)ccc(N(C)C(=O)CNC(=O)/C=C/c4ccc(C(=O)NC)cc4)c3Cl)cccc12 | – | – | 1.2 nM | 77 nM | – | – | – | –
Cc1cc(OCc2ccccn2)c2cccc(OCc3c(Cl)ccc(N(C)C(=O)CNC(=O)/C=C/c4ccc(N5CCCC5=O)cc4)c3Cl)c2n1 | – | – | – | 0.83 nM | – | 67.4% | 42.9% | –
CCOC(=O)Cn1c(OC)nc2c(OCc3c(Cl)ccc(N(C)C(=O)CNC(=O)/C=C/c4ccc(NC(C)=O)nc4)c3Cl)cccc21 | – | 121% | 4.2 nM | 0.91 nM | – | – | – | –
CNC(=O)c1ccc(/C=C/C(=O)NCC(=O)N(C)c2ccc(Cl)c(COc3cccc4c(OCc5ccccn5)cc(C)nc34)c2Cl)cn1 | – | – | – | 1.4 nM | – | 57.6% | 50.5% | –
Cc1cc(OCc2ccccn2)c2cccc(OCc3c(Cl)ccc(N(C)C(=O)CNC(=O)/C=C/c4ccc(NC(=O)c5ccncc5)cc4)c3Cl)c2n1 | – | – | – | 0.56 nM | – | 26.9% | 42.3% | 6.1 nM
COCCn1c(OC)nc2c(OCc3c(Cl)ccc(N(C)C(=O)CNC(=O)/C=C/c4ccc(NC(C)=O)nc4)c3Cl)cccc21 | 38.3% | 54.8% | 4.6 nM | 3.5 nM | – | – | – | –
CCOC(=O)COc1cc(C)nc2c(OCc3c(Cl)ccc(N(C)C(=O)CNC(=O)/C=C/c4ccc(C(=O)NC)cc4)c3Cl)cccc12 | – | – | 20 nM | 2.6 nM | 66.4% | 53.7% | – | –
